Results reported in ChEMBL document CHEMBL1148017, “Radioiodination of new EGFR inhibitors as potential SPECT agents for molecular imaging of breast cancer” (Bioorg Med Chem, 2007).
Active and inactive are the calls of the source. The calls are words filed in the database; no cut-off is given here.

What was measured:
[1] = target: Epidermal growth factor receptor (Homo sapiens) (UniProt P00533); experiment: Inhibition of EGFR autophosphorylation in human A431 cells at 1 uM; format: cell-based; settings: A-431
Chain of Epidermal growth factor receptor (Homo sapiens) (P00533 whole entry): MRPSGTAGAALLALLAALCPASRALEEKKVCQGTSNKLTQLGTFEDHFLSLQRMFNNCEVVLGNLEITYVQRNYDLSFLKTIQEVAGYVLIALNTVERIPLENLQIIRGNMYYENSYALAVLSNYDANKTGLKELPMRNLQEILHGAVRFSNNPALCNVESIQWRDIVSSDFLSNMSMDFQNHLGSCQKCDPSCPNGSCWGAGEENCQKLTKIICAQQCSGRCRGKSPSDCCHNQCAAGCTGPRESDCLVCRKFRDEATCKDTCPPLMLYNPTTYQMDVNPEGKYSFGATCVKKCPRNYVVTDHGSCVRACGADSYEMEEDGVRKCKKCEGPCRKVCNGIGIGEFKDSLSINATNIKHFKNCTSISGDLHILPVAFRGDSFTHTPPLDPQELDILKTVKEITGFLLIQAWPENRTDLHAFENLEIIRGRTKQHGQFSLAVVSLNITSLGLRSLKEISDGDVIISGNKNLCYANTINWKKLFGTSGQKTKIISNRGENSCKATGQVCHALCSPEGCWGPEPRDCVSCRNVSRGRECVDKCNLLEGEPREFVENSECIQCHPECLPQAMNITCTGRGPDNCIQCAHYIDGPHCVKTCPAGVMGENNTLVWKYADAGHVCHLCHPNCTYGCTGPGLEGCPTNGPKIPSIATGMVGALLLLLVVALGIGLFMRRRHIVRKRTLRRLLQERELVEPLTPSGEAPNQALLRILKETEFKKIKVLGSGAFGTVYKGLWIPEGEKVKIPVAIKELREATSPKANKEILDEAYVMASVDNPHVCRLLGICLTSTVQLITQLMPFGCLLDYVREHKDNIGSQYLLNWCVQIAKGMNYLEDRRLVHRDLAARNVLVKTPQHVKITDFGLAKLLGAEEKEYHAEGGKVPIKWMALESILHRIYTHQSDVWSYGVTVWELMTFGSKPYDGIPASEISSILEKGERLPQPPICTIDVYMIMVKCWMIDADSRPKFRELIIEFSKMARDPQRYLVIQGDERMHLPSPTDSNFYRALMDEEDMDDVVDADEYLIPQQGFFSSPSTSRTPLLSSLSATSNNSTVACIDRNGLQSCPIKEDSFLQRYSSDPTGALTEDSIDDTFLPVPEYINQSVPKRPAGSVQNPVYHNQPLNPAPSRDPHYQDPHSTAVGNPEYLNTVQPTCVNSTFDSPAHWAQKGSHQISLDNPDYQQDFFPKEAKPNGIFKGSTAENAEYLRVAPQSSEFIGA
Method in brief: (§1)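 A431 cells grown to about 70% confluence, serum-starved 24 h, then given compound (0.1–5 µM) for 2 h and stimulated with EGF 20 ng/mL for 5 min. Lysates loaded at equal total protein (BCA), run on 8% SDS-PAGE and blotted to PVDF. Probed with anti-phosphotyrosine PY20 and an HRP anti-mouse secondary, detected by ECL. Bands quantified against controls with and without EGF, no drug.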

A-431 = experiment: Growth inhibition of human A431 cells by MTT assay; format: functional, cell-based
Method in brief: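 A431 cells kept in high-glucose D-MEM with 10% foetal calf serum, 37 °C, 5% CO2. Plated at 3×10^3 cells/well and grown 24 h, then exposed to 1–50 µM compound (4 replicates) for 24, 48 and 72 h. MTT 1 mg/mL in phenol-red-free RPMI for 4 h, isopropanol solubilisation, A540 against 620 nm reference. % of untreated control plotted semi-log against concentration; IC50 read from the curve.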

[2] = target: Epidermal growth factor receptor (Homo sapiens) (UniProt P00533); experiment: Inhibition of EGFR autophosphorylation in human A431 cells at 0.1 uM; format: cell-based; settings: A-431; method in brief: as §1
Liver [3] = experiment: Biodistribution in CD1 mouse liver at 175 to 200 kBq, iv after 4 hrs; format: ADME, organism-based; settings: in vivo
Method in brief: (§2)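 Female CD-1 mice (20-25 g, groups of 5) given the radioiodinated compound via tail vein, 175-200 kBq in saline (100 µL) with 0.1% Tween 20. Injected dose taken as syringe activity before minus after. Killed at 1 and 4 h; organs removed, weighed and gamma-counted. Values are % ID per total organ, mean ± SD.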

Liver [4] = experiment: Biodistribution in CD1 mouse liver at 175 to 200 kBq, iv after 1 hr; format: ADME, organism-based; settings: in vivo; method in brief: as §2
Thyroid gland [5] = experiment: Biodistribution in CD1 mouse thyroid at 175 to 200 kBq, iv after 4 hrs; format: ADME, organism-based; settings: in vivo; method in brief: as §2
Stomach [6] = experiment: Biodistribution in CD1 mouse stomach at 175 to 200 kBq, iv after 1 hr; format: ADME, organism-based; settings: in vivo; method in brief: as §2
[7] = Partition coefficient, log P at pH 7.4; format: physicochemical; settings: octanol/water
Method in brief: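 Shake-flask method with back-extraction. Radiotracer placed in mutually saturated octanol and PBS pH 7.4, vortexed and centrifuged (3000 rpm, 10 min, rt). Both phases gamma-counted. 0.5 mL of octanol re-extracted against an equal volume of PBS and counting repeated. log P is taken from the octanol/buffer count ratio.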

Thyroid gland [8] = experiment: Biodistribution in CD1 mouse thyroid at 175 to 200 kBq, iv after 1 hr; format: ADME, organism-based; settings: in vivo; method in brief: as §2
Stomach [9] = experiment: Biodistribution in CD1 mouse stomach at 175 to 200 kBq, iv after 4 hrs; format: ADME, organism-based; settings: in vivo; method in brief: as §2
Serum = experiment: Protein binding in human serum; format: ADME, cell-free
Method in brief: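 Radioiodinated tracer (≈370 kBq) incubated in 1 mL fresh human serum at 37 °C. Duplicate 100 µL samples taken at 15 min, 1, 2, 4 and 21 h. Proteins precipitated with 200 µL ethanol, cooled to 4 °C and centrifuged. Pellet washed with ethanol and gamma-counted. Pellet activity is expressed as % of total activity.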

SMILES	inhibition [1]	IC50 (A-431)	Activity [2]	Drug uptake (Liver [3])	Drug uptake (Liver [4])	Drug uptake (Thyroid gland [5])	Drug uptake (Stomach [6])	logD [7]	Drug uptake (Thyroid gland [8])	Drug uptake (Stomach [9])	Activity (Serum)
O=C(CCBr)Nc1ccc2ncnc(Nc3ccc(F)c(Cl)c3)c2c1	100%	3000 nM	Active	–	–	–	–	–	–	–	–
O=C(CC[125I])Nc1ccc2ncnc(Nc3ccc(F)c(Cl)c3)c2c1	–	–	–	2.3 %ID	6.1 %ID	13.2 %ID	35.2 %ID	2.25	5.7 %ID	3.9 %ID	6%
O=C(CCI)Nc1ccc2ncnc(Nc3ccc(F)c(Cl)c3)c2c1	100%	2000 nM	Active	–	–	–	–	–	–	–	–
Nc1ccc2ncnc(Nc3ccc(F)c(Cl)c3)c2c1	95%	25000 nM	–	–	–	–	–	–	–	–	–
